Measurements collected from several papers.
Compare with care: the assays were run in different laboratories.

Cc1noc(C)c1Cn1cc(N2C(=O)N(Cc3cccc(O)c3)C(C)(C)C2=O)cn1
concentration (male Sprague-Dawley rat, plasma; oral, 100 mg/kg, 4 h, single dose): 0.0029 µg/mL

CCc1cc(-c2noc(-c3cc(OC)nc(C4CCCC4)c3)n2)cc(C)c1OC[C@@H](O)CO
concentration (Wistar rat, plasma; oral, 10 mg/kg, 24 h, single dose): 0.35 µg/mL

COc1ccc2c(=O)n(C)c(-c3ccccc3)nc2c1
concentration (male Sprague-Dawley rat, lung; oral, 30 mg/kg, 30 min, single dose): 27.5 ng/g

CCOC(=O)[C@@]12C[C@@H]1[C@@H](n1ccc3c(NC)nc(C#Cc4ccc(Cl)s4)nc31)[C@H](O)[C@@H]2O
concentration (male Sprague-Dawley rat, plasma; oral, 10 mg/kg, 4 h): 0.0235 µg/mL

CCc1cc(OC)c2nccc(N3CCc4c(cc(Cn5ccnc5)cc4-c4cn(C)nc4C(F)(F)F)C3=O)c2c1
C0 (male Sprague-Dawley rat, plasma; intravenous, 3 mg/kg): 1.15 µg/mL

Cc1noc(C)c1Cn1cc(N2C(=O)CN(Cc3cccc(O)c3)C2=O)cn1
concentration (male Sprague-Dawley rat, plasma; oral, 10 mg/kg, 4 h): 0.00272 µg/mL

CCc1cc(C(=O)NC)c2nccc(N3CCc4c(cc(Cn5ccnc5)cc4-c4cn(C)nc4C(F)(F)F)C3=O)c2c1
half-life (male Sprague-Dawley rat, plasma; oral, 50 mg/kg): 36 min

COc1cc2c3c(n(CCCN4CCOCC4)c(=O)c2cc1OC)-c1cc2c(cc1C3=O)OCO2
half-life (female Fischer 344 rat, plasma; intravenous, 12 mg/m², single dose): 252 min

COC(=O)[C@H](N)CSSC[C@@H](N)C(=O)OC
half-life (chemical stability; rat, plasma): 8.14 min

Oc1c(Br)cc(Cl)c2cccnc12
C0 (Sprague-Dawley rat, plasma; intravenous, 2 mg/kg): 2.4 µg/mL

COc1cccc(-c2n[nH]c(SCc3ccccn3)n2)c1OC
concentration (male Sprague-Dawley rat, plasma; oral, 10 mg/kg, 2 h, single dose): 1.16 µg/mL
